According to ChEMBL document CHEMBL1143164, “Synthesis and structure-activity relationships of ring-opened 17-hydroxywortmannins: potent phosphoinositide 3-kinase inhibitors with improved properties and anticancer efficacy” (J Med Chem, 2008):

Experiments:
[1] = test system: LNCaP; experiment: Growth inhibition of human LNCap cells; assay type: functional, cell-based
[2] = molecular target: Serine/threonine-protein kinase mTOR (Homo sapiens, UniProt P42345); experiment: Inhibition of mTOR
[3] = molecular target: Phosphatidylinositol 4,5-bisphosphate 3-kinase catalytic subunit alpha isoform (Homo sapiens, UniProt P42336); experiment: Inhibition of PI3K expressed in Escherichia coli by microtiter plate-based fluorescence polarization assay
Phosphatidylinositol 4,5-bisphosphate 3-kinase catalytic subunit alpha isoform, sequence (P42336 whole entry, canonical isoform): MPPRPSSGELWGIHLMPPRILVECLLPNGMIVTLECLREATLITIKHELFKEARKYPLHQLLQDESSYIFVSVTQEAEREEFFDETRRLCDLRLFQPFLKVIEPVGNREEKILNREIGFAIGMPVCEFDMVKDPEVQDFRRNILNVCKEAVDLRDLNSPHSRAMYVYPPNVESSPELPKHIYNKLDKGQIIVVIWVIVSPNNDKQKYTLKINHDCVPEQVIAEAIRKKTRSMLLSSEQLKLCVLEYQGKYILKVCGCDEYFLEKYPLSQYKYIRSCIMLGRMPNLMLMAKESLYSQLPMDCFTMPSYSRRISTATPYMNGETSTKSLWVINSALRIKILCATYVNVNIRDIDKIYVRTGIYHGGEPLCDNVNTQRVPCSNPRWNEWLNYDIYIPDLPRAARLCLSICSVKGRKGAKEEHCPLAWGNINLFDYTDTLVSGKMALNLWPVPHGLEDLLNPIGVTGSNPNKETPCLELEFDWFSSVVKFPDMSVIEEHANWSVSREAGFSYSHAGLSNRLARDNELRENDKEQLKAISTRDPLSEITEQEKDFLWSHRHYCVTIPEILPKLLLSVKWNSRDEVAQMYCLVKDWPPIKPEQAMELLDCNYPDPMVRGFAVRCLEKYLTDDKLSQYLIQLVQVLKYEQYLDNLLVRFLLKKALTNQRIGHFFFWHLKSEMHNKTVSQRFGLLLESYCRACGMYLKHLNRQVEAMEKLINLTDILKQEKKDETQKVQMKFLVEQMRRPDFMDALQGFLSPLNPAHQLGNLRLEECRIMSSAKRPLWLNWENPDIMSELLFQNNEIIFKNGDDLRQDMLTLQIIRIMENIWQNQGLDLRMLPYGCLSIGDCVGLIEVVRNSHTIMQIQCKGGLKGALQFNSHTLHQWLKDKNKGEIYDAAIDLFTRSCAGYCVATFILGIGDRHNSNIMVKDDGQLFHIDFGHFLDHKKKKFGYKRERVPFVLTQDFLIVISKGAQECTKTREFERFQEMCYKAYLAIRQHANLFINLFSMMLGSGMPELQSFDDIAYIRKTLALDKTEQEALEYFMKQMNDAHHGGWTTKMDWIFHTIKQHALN
In short: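 Fluorescence polarization assay of PI3K activity with PIP2 substrate. Reactions contained 20 mM Hepes pH 7.5, 2 mM MgCl2, 0.05% CHAPS, 0.01% βME, 20 µM PIP2 and 25 µM ATP, and ran 15–30 min at room temperature. They were stopped with buffer holding 10 nM TAMRA-labeled probe and 40 nM GST-GRP1 (E. coli-expressed detector), then incubated 1–2 h before FP readout.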

Row | IC50 [1] | IC50 [2] | IC50 [3] | Structure (SMILES)
1 | 1520 nM | 2450 nM | 172 nM | COC[C@H]1OC(=O)/C(=C/N2CCC(c3ccccc3)CC2)C2=C(O)C(=O)C3=C([C@H](OC(C)=O)C[C@]4(C)[C@@H](O)CC[C@@H]34)[C@]21C
2 | 257 nM | > 20000 nM | 496 nM | COC[C@H]1OC(=O)/C(=C/N2CCCC2)C2=C(O)C(=O)C3=C([C@H](OC(C)=O)C[C@]4(C)[C@@H](O)CC[C@@H]34)[C@]21C
3 | 500 nM | 822 nM | 33 nM | COC[C@H]1OC(=O)/C(=C/N2CCC(C(=O)O)CC2)C2=C(O)C(=O)C3=C([C@H](OC(C)=O)C[C@]4(C)[C@@H](O)CC[C@@H]34)[C@]21C
4 | 1310 nM | 1480 nM | 24 nM | CCN(/C=C1/C(=O)O[C@H](COC)[C@@]2(C)C1=C(O)C(=O)C1=C2[C@H](OC(C)=O)C[C@]2(C)[C@@H](O)CC[C@@H]12)CCN(CC)CC
5 | 831 nM | 249 nM | 38 nM | COC[C@H]1OC(=O)/C(=C/N2CCN(CCCN(C)C)CC2)C2=C(O)C(=O)C3=C([C@H](OC(C)=O)C[C@]4(C)[C@@H](O)CC[C@@H]34)[C@]21C
6 | 131 nM | > 18700 nM | 918 nM | COC[C@H]1OC(=O)/C(=C/N(CCO)CCO)C2=C(O)C(=O)C3=C([C@H](OC(C)=O)C[C@]4(C)[C@@H](O)CC[C@@H]34)[C@]21C
7 | 1010 nM | 1210 nM | 127 nM | COC[C@H]1OC(=O)/C(=C/N(C)C2CCN(C)C2)C2=C(O)C(=O)C3=C([C@H](OC(C)=O)C[C@]4(C)[C@@H](O)CC[C@@H]34)[C@]21C (stereo partly drawn)
8 | 465 nM | 2330 nM | 10 nM | COC[C@H]1OC(=O)/C(=C/N(C)CCCN2CCN(C)CC2)C2=C(O)C(=O)C3=C([C@H](OC(C)=O)C[C@]4(C)[C@@H](O)CC[C@@H]34)[C@]21C
9 | 1650 nM | 890 nM | 87 nM | COC[C@H]1OC(=O)/C(=C/N2CCN(Cc3ccccc3)CC2)C2=C(O)C(=O)C3=C([C@H](OC(C)=O)C[C@]4(C)[C@@H](O)CC[C@@H]34)[C@]21C
10 | 620 nM | 1350 nM | 15 nM | COC[C@H]1OC(=O)/C(=C/N(C)CCCN2CCN(c3ccc(OC)cc3)CC2)C2=C(O)C(=O)C3=C([C@H](OC(C)=O)C[C@]4(C)[C@@H](O)CC[C@@H]34)[C@]21C
11 | 699 nM | 960 nM | 60 nM | COC[C@H]1OC(=O)/C(=C/N2CCC(=O)CC2)C2=C(O)C(=O)C3=C([C@H](OC(C)=O)C[C@]4(C)[C@@H](O)CC[C@@H]34)[C@]21C
12 | 595 nM | 2290 nM | 24 nM | COC[C@H]1OC(=O)/C(=C/N(C)CCCN2CCOCC2)C2=C(O)C(=O)C3=C([C@H](OC(C)=O)C[C@]4(C)[C@@H](O)CC[C@@H]34)[C@]21C
13 | 2340 nM | > 20000 nM | 638 nM | COC[C@H]1OC(=O)/C(=C/N(C)CCCN(C)C)C2=C(O)C(=O)C3=C([C@H](O)C[C@]4(C)[C@@H](O)CC[C@@H]34)[C@]21C
14 | 365 nM | 12600 nM | 193 nM | COC[C@H]1OC(=O)/C(=C/N(C)CCCC(=O)O)C2=C(O)C(=O)C3=C([C@H](OC(C)=O)C[C@]4(C)[C@@H](O)CC[C@@H]34)[C@]21C
15 | 1550 nM | 1800 nM | 104 nM | COC[C@H]1OC(=O)/C(=C/N2CCCCC2)C2=C(O)C(=O)C3=C([C@H](OC(C)=O)C[C@]4(C)[C@@H](O)CC[C@@H]34)[C@]21C
16 | 1470 nM | 820 nM | 43 nM | COC[C@H]1OC(=O)/C(=C/N2CCN(C3CCCCC3)CC2)C2=C(O)C(=O)C3=C([C@H](OC(C)=O)C[C@]4(C)[C@@H](O)CC[C@@H]34)[C@]21C
17 | 40700 nM | > 20000 nM | > 10000 nM | COC[C@H]1OC(=O)/C(=C/NC(C)(C)C)C2=C(O)C(=O)C3=C([C@H](OC(C)=O)C[C@]4(C)[C@@H](O)CC[C@@H]34)[C@]21C

Row | IC50 [1] | IC50 [2] | IC50 [3] | Structure (SMILES)
18 | 1500 nM | 568 nM | 63 nM | COC[C@H]1OC(=O)/C(=C/N2CCC(N3CCCCC3)CC2)C2=C(O)C(=O)C3=C([C@H](OC(C)=O)C[C@]4(C)[C@@H](O)CC[C@@H]34)[C@]21C
19 | 637 nM | 1200 nM | 45 nM | COC[C@H]1OC(=O)/C(=C/N2CCN(CCCN3CCOCC3)CC2)C2=C(O)C(=O)C3=C([C@H](OC(C)=O)C[C@]4(C)[C@@H](O)CC[C@@H]34)[C@]21C
20 | 919 nM | 816 nM | 9.6 nM | COC[C@H]1OC(=O)/C(=C/N(CCCN(C)C)C(C)(C)C)C2=C(O)C(=O)C3=C([C@H](OC(C)=O)C[C@]4(C)[C@@H](O)CC[C@@H]34)[C@]21C
21 | 259 nM | 3560 nM | 22 nM | COC[C@H]1OC(=O)/C(=C/N(CCCN(C)C)CCCN(C)C)C2=C(O)C(=O)C3=C([C@H](OC(C)=O)C[C@]4(C)[C@@H](O)CC[C@@H]34)[C@]21C
22 | 2020 nM | > 20000 nM | > 10000 nM | COC[C@H]1OC(=O)/C(=C/NCCCN(C)C)C2=C(O)C(=O)C3=C([C@H](OC(C)=O)C[C@]4(C)[C@@H](O)CC[C@@H]34)[C@]21C
23 | 506 nM | 1690 nM | 31 nM | COC[C@H]1OC(=O)/C(=C/N2CCC(C(=O)OC)CC2)C2=C(O)C(=O)C3=C([C@H](OC(C)=O)C[C@]4(C)[C@@H](O)CC[C@@H]34)[C@]21C
24 | 782 nM | 961 nM | 91 nM | COC[C@H]1OC(=O)/C(=C/N2CCN(C3CCN(C)CC3)CC2)C2=C(O)C(=O)C3=C([C@H](OC(C)=O)C[C@]4(C)[C@@H](O)CC[C@@H]34)[C@]21C
25 | 189 nM | 6500 nM | 440 nM | COC[C@H]1OC(=O)/C(=C/N(C)C(C)(C)C)C2=C(O)C(=O)C3=C([C@H](OC(C)=O)C[C@]4(C)[C@@H](O)CC[C@@H]34)[C@]21C
26 | 144 nM | > 1690 nM | 444 nM | COC[C@H]1OC(=O)/C(=C/N(CCC#N)Cc2ccccc2)C2=C(O)C(=O)C3=C([C@H](OC(C)=O)C[C@]4(C)[C@@H](O)CC[C@@H]34)[C@]21C
27 | 953 nM | 692 nM | 56 nM | COC[C@H]1OC(=O)/C(=C/N2CCN(c3ccccc3)CC2)C2=C(O)C(=O)C3=C([C@H](OC(C)=O)C[C@]4(C)[C@@H](O)CC[C@@H]34)[C@]21C
28 | 168 nM | 1870 nM | 199 nM | COC[C@H]1OC(=O)/C(=C/N(C)CC(O)CO)C2=C(O)C(=O)C3=C([C@H](OC(C)=O)C[C@]4(C)[C@@H](O)CC[C@@H]34)[C@]21C (stereo partly drawn)
29 | 751 nM | 1470 nM | 8.4 nM | COC[C@H]1OC(=O)/C(=C/N(C)CCN(C)C)C2=C(O)C(=O)C3=C([C@H](OC(C)=O)C[C@]4(C)[C@@H](O)CC[C@@H]34)[C@]21C
30 | 1090 nM | 829 nM | 90 nM | COC[C@H]1OC(=O)/C(=C/N2CCN(C)CC2)C2=C(O)C(=O)C3=C([C@H](OC(C)=O)C[C@]4(C)[C@@H](O)CC[C@@H]34)[C@]21C
31 | 794 nM | 619 nM | 78 nM | COC[C@H]1OC(=O)/C(=C/N2CCN(CCN3CCOCC3)CC2)C2=C(O)C(=O)C3=C([C@H](OC(C)=O)C[C@]4(C)[C@@H](O)CC[C@@H]34)[C@]21C
32 | 1430 nM | 5600 nM | 66 nM | COC[C@H]1OC(=O)/C(=C/N(CCN(C)C)Cc2ccccc2)C2=C(O)C(=O)C3=C([C@H](OC(C)=O)C[C@]4(C)[C@@H](O)CC[C@@H]34)[C@]21C
33 | 174 nM | 13900 nM | 1580 nM | COC[C@H]1OC(=O)/C(=C/N(C)CC(=O)OC(C)(C)C)C2=C(O)C(=O)C3=C([C@H](OC(C)=O)C[C@]4(C)[C@@H](O)CC[C@@H]34)[C@]21C
34 | 2590 nM | 767 nM | 50 nM | CCN(CC)CCN(C)/C=C1/C(=O)O[C@H](COC)[C@@]2(C)C1=C(O)C(=O)C1=C2[C@H](OC(C)=O)C[C@]2(C)[C@@H](O)CC[C@@H]12

Row | Structure (SMILES) | IC50 [1] | IC50 [2] | IC50 [3]
35 | COC[C@H]1OC(=O)/C(=C/N2CCOCC2)C2=C(O)C(=O)C3=C([C@H](OC(C)=O)C[C@]4(C)[C@@H](O)CC[C@@H]34)[C@]21C | 966 nM | 831 nM | 37 nM
36 | CCCCN(C)/C=C1/C(=O)O[C@H](COC)[C@@]2(C)C1=C(O)C(=O)C1=C2[C@H](OC(C)=O)C[C@]2(C)[C@@H](O)CC[C@@H]12 | 203 nM | 8700 nM | 635 nM
37 | CCN/C=C1/C(=O)O[C@H](COC)[C@@]2(C)C1=C(O)C(=O)C1=C2[C@H](OC(C)=O)C[C@]2(C)[C@@H](O)CC[C@@H]12 | 7070 nM | > 20000 nM | > 10000 nM
38 | C=CCN(/C=C1/C(=O)O[C@H](COC)[C@@]2(C)C1=C(O)C(=O)C1=C2[C@H](OC(C)=O)C[C@]2(C)C(=O)CC[C@@H]12)CC=C [SONOLISIB] | 573 nM | 3100 nM | 88 nM
39 | CCN(/C=C1/C(=O)O[C@H](COC)[C@@]2(C)C1=C(O)C(=O)C1=C2[C@H](O)C[C@]2(C)[C@@H](O)CC[C@@H]12)CC | 710 nM | > 20000 nM | 7850 nM
40 | CCN(/C=C1/C(=O)O[C@H](COC)[C@@]2(C)C1=C(O)C(=O)C1=C2[C@H](OC(C)=O)C[C@]2(C)[C@@H](O)CC[C@@H]12)CCCN(C)C | 535 nM | 3570 nM | 12 nM
41 | CCN(/C=C1/C(=O)O[C@H](COC)[C@@]2(C)C1=C(O)C(=O)C1=C2[C@H](OC(C)=O)C[C@]2(C)[C@@H](O)CC[C@@H]12)CCN(C)C | 1020 nM | 878 nM | 5 nM
